Assay results reported in ChEMBL document CHEMBL5252671, “Design, synthesis and evaluation of the anti-breast cancer activity of 1,3-oxazolo[4,5-d]pyrimidine and 1,3-oxazolo[5,4-d]pyrimidine derivatives” (2023).

How the values were obtained:
Assay type in all cases: functional
[1] = test system: MCF7; assay: Antiproliferative activity against human MCF7 cells assessed as inhibition of cell growth at 1 X 10^-5 M measured for 48 hrs by sulforhodamine B assay relative to control; conditions: MCF7, 48 h, dose 1 10^-5M
Method in brief: (§1)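 NCI one-dose screen. Cells were seeded at 5000-40000/well in RPMI 1640 with 5% FBS and 2 mM L-glutamine and preincubated 24 h at 37 °C in 5% CO2. Compound was added at 10⁻⁵ M for 48 h. Cells were then fixed with 10% TCA, stained with sulforhodamine B, washed with 1% acetic acid, solubilized in 10 mM Tris and read as OD at 510 nm.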

[2] = test system: MDA-MB-231; assay: Antiproliferative activity against human MDA-MB-231 cells assessed as inhibition of cell growth at 1 X 10^-5 M measured for 48 hrs by sulforhodamine B assay relative to control; conditions: MDA-MB-231, 48 h, dose 1 10^-5M; method in brief: as §1
[3] = test system: Hs-578T; assay: Antiproliferative activity against human Hs-578T cells assessed as inhibition of cell growth at 1 X 10^-5 M measured for 48 hrs by sulforhodamine B assay relative to control; conditions: dose 1 10^-5M; method in brief: as §1
[4] = test system: BT-549; assay: Antiproliferative activity against human BT-549 cells assessed as inhibition of cell growth at 1 X 10^-5 M measured for 48 hrs by sulforhodamine B assay relative to control; conditions: BT-549, 48 h, dose 1 10^-5M; method in brief: as §1
[5] = test system: T47D; assay: Antiproliferative activity against human T47D cells assessed as inhibition of cell growth at 1 X 10^-5 M measured for 48 hrs by sulforhodamine B assay relative to control; conditions: dose 1 10^-5M; method in brief: as §1
[6] = test system: MDA-MB-468; assay: Antiproliferative activity against human MDA-MB-468 cells assessed as inhibition of cell growth at 1 X 10^-5 M measured for 48 hrs by sulforhodamine B assay relative to control; conditions: MDA-MB-468, 48 h, dose 1 10^-5M; method in brief: as §1
[7] = test system: MCF7; assay: Anticancer activity against human MCF7 cells measured at 48 hrs
Method in brief: (§2)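 NCI DTP five-dose screen on the breast subpanel: compound at 0.01, 0.1, 1, 10 and 100 μM for 48 h. Cell density read by sulforhodamine B (protein content). GI50, TGI and LC50 were derived from the T, T0 and C optical densities using the NCI formulas.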

[8] = test system: MDA-MB-231; assay: Anticancer activity against human MDA-MB-231 cells measured at 48 hrs; method in brief: as §2
[9] = test system: Hs-578T; assay: Anticancer activity against human Hs-578T cells measured at 48 hrs; method in brief: as §2
[10] = test system: BT-549; assay: Anticancer activity against human BT-549 cells measured at 48 hrs; method in brief: as §2
[11] = test system: T47D; assay: Anticancer activity against human T47D cells measured at 48 hrs; conditions: for CC50: read-out: LC50 (the source's name); method in brief: as §2
[12] = test system: MDA-MB-468; assay: Anticancer activity against human MDA-MB-468 cells measured at 48 hrs; method in brief: as §2

Row | Compound | inhibition at 10 µM [1] | inhibition at 10 µM [2] | inhibition at 10 µM [3] | inhibition at 10 µM [4] | inhibition at 10 µM [5] | inhibition at 10 µM [6] | GI50 [7] | LC50 (concentration giving 50% net cell kill) [7] | TGI [7] | GI50 [8] | LC50 (concentration killing 50% of starting cells) [8] | TGI [8] | GI50 [9] | LC50 (50% lethal concentration) [9] | TGI [9] | GI50 [10] | TGI [10] | GI50 [11] | TGI [11] | GI50 [12] | also measured
1 | Cc1ccc(-c2nc3nc(-c4ccc(Cl)cc4)nc(N4CCCNCC4)c3o2)cc1 | 179% | 176% | 151% | 1% | 136% | 154% | 1.7 µM | 6.75 µM | 3.39 µM | 1.87 µM | 6.21 µM | 3.37 µM | 1.93 µM | 9.02 µM | 4.17 µM | 1.9 µM | 3.61 µM | 1.94 µM | 4.14 µM | 1.78 µM | LC50 (concentration giving 50% net cell kill) [10]: 6.86 µM; CC50 [11]: 8.84 µM; LC50 (concentration giving 50% net cell kill) [12]: 6.59 µM; TGI [12]: 3.42 µM
2 | Cc1ccc(-c2nc3nc(-c4ccc(F)cc4)nc(N4CCNCC4)c3o2)cc1 | 174% | 129% | 106% | 1% | 127% | 46% | 1.66 µM | 7.4 µM | 3.51 µM | 1.86 µM | 7.09 µM | 3.63 µM | 2.06 µM | 37 µM | 5.12 µM | 13.6 µM | 30.1 µM | 2.3 µM | 6.92 µM | 1.74 µM | LC50 (concentration giving 50% net cell kill) [10]: 66.8 µM; CC50 [11]: > 100 µM; LC50 (concentration giving 50% net cell kill) [12]: 6.56 µM; TGI [12]: 3.38 µM
3 | Cc1ccc(-c2nc(N3CCNCC3)c3oc(-c4ccccc4)nc3n2)cc1 | 175% | 179% | 72% | 15% | 158% | 131% | 1.85 µM | 7.6 µM | 3.75 µM | 1.62 µM | 5.77 µM | 3.06 µM | 2.53 µM | > 100 µM | 7.69 µM | 13.8 µM | 31.6 µM | 1.81 µM | 3.83 µM | 1.81 µM | LC50 (concentration giving 50% net cell kill) [10]: 72.7 µM; CC50 [11]: 8.07 µM; LC50 (concentration giving 50% net cell kill) [12]: 7.98 µM; TGI [12]: 3.8 µM
4 | Cc1ccc(-c2nc3nc(-c4ccc(Br)cc4)nc(N4CCCNCC4)c3o2)cc1 | 176% | 157% | 130% | 1% | 108% | 165% | 1.78 µM | 6.91 µM | 3.51 µM | 1.93 µM | 8.5 µM | 4.05 µM | 17.2 µM | 80.2 µM | 37.1 µM | 16 µM | 34.6 µM | 3.06 µM | 13.9 µM | 3.98 µM | LC50 (concentration giving 50% net cell kill) [10]: 75 µM; CC50 [11]: 65.5 µM; LC50 (concentration giving 50% net cell kill) [12]: 52.5 µM; TGI [12]: 15.9 µM
5 | c1ccc(-c2nc(N3CCNCC3)c3nc(-c4ccccc4)oc3n2)cc1 | 169% | 181% | 11% | 3% | 157% | 137% | 1.7 µM | 7.54 µM | 3.58 µM | 1.67 µM | 6.13 µM | 3.2 µM | 1.87 µM | 9.05 µM | 4.11 µM | 1.67 µM | 3.24 µM | 1.94 µM | 4.19 µM | 1.93 µM | LC50 (concentration giving 50% net cell kill) [10]: 6.27 µM; LC50 (concentration giving 50% net cell kill) [12]: 6.94 µM; TGI [12]: 3.66 µM
6 | Cc1ccc(-c2nc(N3CCCNCC3)c3oc(-c4ccccc4)nc3n2)cc1 | 175% | 192% | 130% | 19% | 167% | 176% | 1.59 µM | 7.45 µM | 3.44 µM | 1.77 µM | 6.06 µM | 3.27 µM | 1.94 µM | 9.21 µM | 4.22 µM | 1.62 µM | 3.14 µM | 2.02 µM | 4 µM | 1.55 µM | CC50 [11]: 7.94 µM; LC50 (concentration giving 50% net cell kill) [12]: 6.75 µM; TGI [12]: 3.24 µM
